The test system of data set [1] is Chinese patients with type 2 diabetes. The data set can be described thus: Pharmacodynamics: change from baseline in HbA1c, FPG, 7-point SMBG, meal intake. In kind it is in vivo, human. The conditions noted are these: both tirzepatide groups; not apparent in placebo.
The test system is the same in data set [2]. The data set can be described thus: Safety and tolerability. To be noted: during the study. In kind it is in vivo, human. In a few lines:
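Adults aged 20–70 with T2D and BMI ≥ 23.0 kg/m2 received once-weekly SC test compound or placebo, followed by 4 weeks of follow-up. AEs were recorded on an electronic CRF with investigator-assessed relatedness. TEAEs were events arising or worsening after treatment start. Also collected: laboratory values, vital signs, ECG, injection-site reactions and hypoglycaemia (glucose ≤ 70.0 mg/dL, graded per International Hypoglycaemia Study Group). All enrolled patients were included.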

For data set [3] the following is noted: global and Japanese patient populations, single and multiple doses; cited from earlier work.
Data set [4] is described as follows: Tirzepatide plasma pharmacokinetics after multiple SC doses. In kind it is in vivo, human. To be noted: Chinese patients with T2D, QW SC 2.5–15.0 mg. The method in brief:
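Plasma test compound concentrations were measured after once-weekly SC doses escalated from 2.5 mg by 2.5 mg every 4 weeks, to 10.0 mg or 15.0 mg. Cmax, AUC, Tmax and T½ were derived. T½ was calculated over periods both shorter and longer than the resulting T½. Patients with ≥1 dose and evaluable data were analysed.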

Data set [5] relates to Chinese patients with type 2 diabetes. In words: Immunogenicity: anti-drug antibodies. In kind it is in vivo, human. In a few lines:
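Randomised 5:1, double-blind, placebo-controlled. Test compound or placebo given once weekly SC, starting at 2.5 mg and rising 2.5 mg every 4 weeks to 10.0 or 15.0 mg. Frequency and percentage of patients with pre-existing and treatment-emergent ADAs were recorded. Treatment-induced meant a titer twofold/1-dilution above the minimum required dilution with no baseline ADA. Treatment-boosted meant a fourfold/2-dilution titer rise over a positive baseline.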

Setting [6] is: all 20 patients treated with tirzepatide, treatment-induced.

“Also recorded” adds a separate entry of the source.

Turning to `CC[C@H](C)[C@H](NC(=O)[C@H](CC(C)C)NC(=O)[C@H](Cc1c[nH]c2ccccc12)NC(=O)[C@H](CCC(N)=O)NC(=O)[C@@H](NC(=O)[C@H](Cc1ccccc1)NC(=O)[C@H](C)NC(=O)[C@H](CCCCNC(=O)COCCOCCNC(=O)COCCOCCNC(=O)CC[C@H](NC(=O)CCCCCCCCCCCCCCCCCCC(=O)O)C(=O)O)NC(=O)[C@H](CCC(N)=O)NC(=O)[C@H](C)NC(=O)[C@@H](NC(=O)[C@H](CCCCN)NC(=O)[C@H](CC(=O)O)NC(=O)[C@H](CC(C)C)NC(=O)C(C)(C)NC(=O)[C@@H](NC(=O)[C@H](CO)NC(=O)[C@H](Cc1ccc(O)cc1)NC(=O)[C@H](CC(=O)O)NC(=O)[C@H](CO)NC(=O)[C@@H](NC(=O)[C@H](Cc1ccccc1)NC(=O)[C@@H](NC(=O)CNC(=O)[C@H](CCC(=O)O)NC(=O)C(C)(C)NC(=O)[C@@H](N)Cc1ccc(O)cc1)[C@@H](C)O)[C@@H](C)O)[C@@H](C)CC)[C@@H](C)CC)C(C)C)C(=O)N[C@@H](C)C(=O)NCC(=O)NCC(=O)N1CCC[C@H]1C(=O)N[C@@H](CO)C(=O)N[C@@H](CO)C(=O)NCC(=O)N[C@@H](C)C(=O)N1CCC[C@H]1C(=O)N1CCC[C@H]1C(=O)N1CCC[C@H]1C(=O)N[C@@H](CO)C(N)=O` [Tirzepatide, tirzepatide], in data set [1], the “meal intake between baseline and end of study” value is listed as “trend towards a decrease”. The “deaths or SAEs in patients receiving tirzepatide” value in data set [2] (both tirzepatide groups) is recorded as “no serious adverse events reported; also recorded: No deaths or SAEs occurred”. In addition, the “changes in vital signs measurements” value in data set [2] is recorded as “No clinically meaningful changes”. In data set [3], the “median Tmax range” value was 24 to 48 h. Besides, the “T½, range of values across weeks and cohorts” value in data set [4] is recorded as 124 to 145 h. Also, the results for the “ADA-positive patients post-baseline, number” value in data set [5] (2.5–10.0 mg group), in data set [5] (2.5–15.0 mg group) and in data set [5] (setting [6]) were “five”, “three” and “Eight”, respectively. Besides, in data set [5] (setting [6]), the “ADA-positive patients post-baseline, percentage” value was 40%. For the same compound, the ADAs at baseline result in data set [5] (baseline) is given as “No ADAs were detected”. The “impact of ADA-positive status on safety, PK and PD” value in data set [5] (in vivo) is given as “no apparent impact”.

The values above are taken from paper PMC10329955 (Advances in Therapy, 2023).
